Assay outcomes deposited in PubChem BioAssay by several laboratories.
A selection: hits, their analogues and other compounds. The true share with any hit is near 1%.
Bfl-1 A1 inh: inhibitors of the anti-apoptotic protein A1, read as caspase activation. MEF A1-2A-BIM cells, Caspase-Glo 3/7 luminescence, 3 h; percent of clofoctol response, vehicle zero. caspase activation, % (concentration not given with the values). hit rate 0.066% among 330,000. AID 2462;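 active means over half of replicate activation scores above 10%, or exactly half above 10 with the replicate mean above 10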
NALP1 yeast inh: inhibitors of NALP1 inflammasome in yeast; S. cerevisiae NALP1/ASC/caspase-1 growth, X-gal OD620, 72 h; inhibition, % at 10 µM; hit rate 0.61% among 280,000; AID 2071; in the data active means inhibition mostly above about 24%, no sharp cut-off; inactive means mostly below about 32%
NALP3 yeast inh: inhibitors of NALP3 inflammasome in yeast; hit rate 0.39% among 330,000; inhibition, % at 10 µM; Yeast reconstituted NLRP3/ASC/caspase-1, beta-gal luminescence, 24 h;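 active means inhibition of 50% or more; inactive means inhibition below 50%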;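 further: plate controls were induced DMSO wells for no effect and uninduced yeast grown without galactose for full effect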
T cell HTS: T cell immune modulation candidate; 2C CD8+ T cell-vesicle binding, flow cytometry; active compounds read low; response (vesicle binding), % at 7 µM; hit rate 0.068% among 330,000;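 active means response, share of CD8 T cells binding vesicles, and their 90th percentile fluorescence all below set limits, cut at about 80% in these data, passing the limit was not always enough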;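 further: values below 100% mean blocked vesicle binding to the CD8+ T cells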
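Benchmarks: naked versus QL9-loaded vesicles / Assay system: purified 2C TCR transgenic mouse naive CD8+ T cells / Technique: high-throughput flow cytometry with anti-B7-1 and anti-CD8 staining / Timing: Cell–vesicle co-incubation 1.5 h at 37 °C, staining 20 min on ice / Read-out: percent CD8+ FL2 mean versus row control / Probe or stimulus: QL9-loaded Drosophila micro-vesicles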
Starred values were filed as active, the others as inactive; i = inactive; ? = inconclusive; / = not tested or not shown; ! = not confirmed by another sample.

SMILES	Bfl-1 A1 inh	NALP1 yeast inh	NALP3 yeast inh	T cell HTS
CC1(C)Cc2c(C#N)c(NC3CCCCC3)nc(-c3ccco3)c2CO1	0.3	18.0	9.1	0.0*
C1=C(c2ccccc2)CCN(c2nc3ccccc3n3cnnc23)C1	0.3	41.3*	12.7	404.8
COCCCN(C(=S)Nc1cc(Cl)cc(Cl)c1)C(C)c1ccncc1 (stereo not given)	-0.5	68.5*	-0.8	339.5
Cc1cc(NS(=O)(=O)c2ccc(NC(=O)c3cnc(Cl)c(Cl)c3)cc2)nc(C)n1	-0.1	/	18.3	336.4
COc1ccc(C(C[N+](=O)[O-])c2c(C)cc3ccccn23)c(OC)c1 (stereo not given)	0.4	14.7	32.3	316.3
CCCSc1ccc([C@H]2N[C@@](CC(C)C)(C(=O)OC)[C@H]3C(=O)N(C)C(=O)[C@@H]23)cc1	-0.5	/	5.1	513.8
CC1=NN(c2ccccc2)C(=O)C1N=Nc1cccc(O)c1 (stereo not given)	0.3	31.8*	40.1	212.5
CCOC(=O)CSc1nc(COc2ccccc2)nc2ccccc12	0.0	5.3	35.7	47.2*
Cc1cc(N2CCOCC2)nc2ccc(Cl)cc12	-0.3	7.9	32.5	427.0
CCCCCCOc1ccc(/C(C)=N/NC2=NCCN2)cc1	0.1	87.6*	29.4	175.8
O=C(N/N=C/c1cc(Br)ccc1O)c1ccccc1Cl	0.2	59.1*	16.8	0.0
FC(F)(F)c1ccc(/C=N/n2c(C3CCCCC3)n[nH]c2=S)cc1	-1.7	-4.9	32.7	865.8
O=C(Nc1cccc(N=Cc2cc(Cl)cc(Br)c2O)c1)c1ccco1	-2.3	12.0	4.1	238.4
CN1CCN(S(=O)(=O)c2ccc(NC(=S)NC(=O)C(C)(C)C)cc2)CC1	1.0	79.9*	16.9	243.0
Cc1csc(SCC(=O)Nc2ccc3[nH]c(=O)[nH]c3c2)n1	0.2	/	17.4	204.4
Cc1ccc(S(=O)(=O)N(CC(=O)c2ccccc2)C(=O)N2CCN(C)CC2)cc1	/	/	8.0	/
CC(C)(C)C(=O)/C=C1\NC(=O)CS1	0.1	11.2	-12.6	88.8
O=C(Nc1nc(-c2ccccn2)cs1)c1ccc(Cl)s1	-1.1	97.7*	-0.9	254.5
Cc1ccc(CNC(=O)Nc2ccc3c(c2)N(C)C(=O)CS3)cc1	0.2	30.7*	26.5	199.1
CCC12CN(S(=O)(=O)c3ccc(C)cc3)CC(CC)(CN(S(=O)(=O)c3ccc(C)cc3)C1)C2=O	0.5	41.5*	11.9	186.4
Cc1c(NC(=O)c2cccc(NC(=O)Cc3ccc(F)cc3)c2)c(=O)n(-c2ccccc2)n1C	-1.1	/	9.9	432.4
CN1CCN(c2ccc(CNS(=O)(=O)Cc3ccc(Cl)cc3)cc2)CC1	-1.0	21.1*	4.2	241.5
O=S(=O)(c1cccc(C(F)(F)F)c1)N1CCC(c2cc(-c3cccc4ccccc34)n[nH]2)CC1	0.8	36.7*	4.0	325.9
CC(=O)C1=C(C)Nc2ncnn2C1c1ccc(Br)cc1 (stereo not given)	0.4	13.5	20.6	229.6
CC(C)(C)c1ccc(C(CC(=O)O)NC(=O)Cc2ccccc2)cc1 (stereo not given)	-0.7	-27.9	3.7	210.9
SMILES	Bfl-1 A1 inh	NALP1 yeast inh	NALP3 yeast inh	T cell HTS
O=c1[nH]c2c(s1)C(c1ccccc1)C1C3CCC(C3)C1S2 (stereo not given)	0.3	-0.3	16.3	360.4
COC(=O)N/N=C/c1cc(Br)ccc1O	0.0	-5.3	30.1	242.7
Cc1c(CCOC(=O)CC23CC4CC(CC(C4)C2)C3)sc[n+]1CC(=O)c1ccccc1	-0.4	34.7*	-3.7	245.3
Clc1ccc(-c2cnc(Oc3ccccc3)nc2)cc1	-0.2	38.6*	-8.6	208.6
CCOc1ccc(C(=O)NCc2ccco2)cc1	-0.2	10.6	7.6	279.9
CNCCCC12CCC(c3ccccc31)c1ccccc12	-0.4	28.7*!	36.3	637.8
CC(=O)c1cccc(NC(=O)COc2ccc3oc(=O)cc(C)c3c2)c1	0.0	12.7	16.0	390.8
O=C(CCc1nc2cccnc2n1Cc1ccccc1)N1CCOCC1	0.6	36.3*	-2.0	350.4
Cc1ccc(C)c(OCc2cc(C(=O)N(C)Cc3nccs3)no2)c1	0.7	10.6	14.7	212.6
CN1CCN(c2ccc(CNS(=O)(=O)c3ccc(F)cc3Cl)cc2)CC1	0.1	20.1	5.7	481.1
O=C(/C=C/c1ccc([N+](=O)[O-])cc1)Nc1cccc(C(=O)Nc2ccccc2C(=O)O)c1	0.0	27.8*	/	124.0
CNC(=O)c1cc(C(=O)c2ccc(F)cc2C(F)(F)F)c[nH]1	0.3	-18.8	8.9	0.0*
CCCCN1C(=O)/C(=C/C=C2\Oc3ccccc3N2CC)SC1=S	/	8.7	/	/
NC(=O)N/N=C/c1sc(N2CCCCC2)nc1-c1cccs1	-2.1	/	22.9	160.3
COc1ccc(/C=N/NC(=O)CC(=O)NCc2cccnc2)cc1	0.6	23.4*	-0.6	192.5
N/C(Cc1ccc(Cl)cc1)=N\OC(=O)c1ccc2ccccc2c1	?	1.8	18.4	261.2
COc1ccc(OC)c(S(=O)(=O)N2CCN(C(=O)CCc3ccccc3)CC2)c1	0.9	20.9	5.7	179.5
O=S(=O)(c1ccc(-c2nc3ccccc3s2)cc1)N1CCCC1	-5.9	13.1	0.2	253.0
C=CC[C@@H](CC(=O)NCCO)C(=O)N[C@@H](COC(=O)[C@@H](CC=C)CC(=O)OC(C)(C)C)Cc1c[nH]c2ccccc12	0.4	/	3.6	291.0
CCC(C(=O)Nc1cnccn1)c1ccccc1 (stereo not given)	0.6	21.7*	21.5	327.0
CCC1CCCCN1CCCNC(=O)Cn1ncn2nc(-c3ccc(OC)cc3)cc2c1=O (stereo not given)	0.1	7.7	-2.5	461.7
Cc1ccc(N2CCN(CC(=O)Nc3c(C(=O)C4CC4)oc4ccccc34)CC2)cc1	/	47.0*	/	/
O=C(O)c1cccnc1SC1CC(=O)N(CCc2ccccc2)C1=O (stereo not given)	-0.5	39.7*	3.0	241.3
O=C(COc1ccccc1F)NCC(c1ccco1)N1CCCC1 (stereo not given)	0.2	19.4	19.2	49.5*
Cc1ccc(C(C[N+](=O)[O-])c2c(C)[nH]n(-c3ccccc3)c2=O)cc1 (stereo not given)	3.7	105.0*	36.7	196.7
SMILES	Bfl-1 A1 inh	NALP1 yeast inh	NALP3 yeast inh	T cell HTS
Cc1cc(C)c(S(C)(=O)=O)c(Oc2ccc(C(C)(C)C)cc2)n1	-0.6	30.5*	16.3	198.1
Cc1cccc(NC(=O)/C(C#N)=C/c2cn(CC(=O)NCc3ccco3)c3ccccc23)c1	52.6*	25.3	/	387.7
CCN1C(=O)[C@H]2[C@@H](c3ccc(-c4ccc(OC)cc4)cc3)N[C@@](CC(C)C)(C(=O)OC)[C@H]2C1=O	-0.2	/	24.9	234.6
CN1CCN(C(CNC(=O)C(=O)Nc2ccc3c(c2)OCCO3)c2ccc(F)cc2)CC1 (stereo not given)	0.5	/	27.5	442.4
COc1ccc(/C=N/NC(=O)CC(=O)NCc2cccnc2)c(OC)c1	0.2	/	-17.8	227.3
CC[C@@H]1C/C=C\Cc2ccccc2[C@H](C(=O)C[C@H](O)CC(C)=O)OC1=O	1.0	/	13.7	263.8
Oc1ccc(N=Nc2cccc(C(F)(F)F)c2)cc1C=Nc1ccc(N2CCOCC2)cc1	-1.6	-14.6	34.3	0.0*
